SMILES strings stand for the structures.

For one data set, the target named is T1, SIRT3 (Homo sapiens, UniProt Q9NTG7).
T1 sequence (Q9NTG7 1-399): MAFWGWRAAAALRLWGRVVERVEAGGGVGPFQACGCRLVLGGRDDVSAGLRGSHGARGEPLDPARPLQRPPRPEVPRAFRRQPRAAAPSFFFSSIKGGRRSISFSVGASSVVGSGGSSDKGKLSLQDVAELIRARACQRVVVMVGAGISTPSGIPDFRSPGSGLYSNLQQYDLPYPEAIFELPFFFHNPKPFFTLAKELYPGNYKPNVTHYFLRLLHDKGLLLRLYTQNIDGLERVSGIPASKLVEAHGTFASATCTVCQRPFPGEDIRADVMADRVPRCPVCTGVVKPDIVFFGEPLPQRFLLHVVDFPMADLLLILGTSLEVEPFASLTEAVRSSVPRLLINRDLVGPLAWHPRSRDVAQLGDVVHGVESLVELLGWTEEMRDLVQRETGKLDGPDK
Nature of the data set: In vitro SIRT3 deacetylation inhibition, H3K9-Ac peptide substrate. Type of data set: biochemical. The settings on record: read-out: SIRT3 Deacetylation IC50, with 15 min pre-incubation. In outline: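 The enzyme was pre-incubated with NAD and test compound for 15 min, then substrate was added to start the deacetylation reaction. IC50 was determined under these pre-incubation conditions.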

For the next data set, the system named is ASPC1. In words: Growth inhibition. It counts as cell-based, human. The settings on record: ASPC1, pancreatic cancer, K-Ras G12D. In outline: (§1)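 Cancer cell lines were treated with test compound for growth inhibition. Each GI50 is the average of three independent experiments, each run in duplicate.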
A further data set has as its system HCT116. Nature of the data set: Growth inhibition. Type of data set: cell-based, human. Particulars: HCT116, colon cancer, K-Ras G13D. In outline:
as §1

Another data set concerns NCI-H23. Nature of the data set: Growth inhibition. Type of data set: cell-based, human. Particulars: NCI-H23, lung cancer, K-Ras G12C. In outline:
as §1

In a further data set the test system is MDA-MB-231. In words: Growth inhibition. Type of data set: cell-based, human. Particulars: MDA-MB-231, breast cancer, K-Ras G13D. In outline:
as §1

Another data set deals with HME1. Nature of the data set: Growth inhibition. Particulars: HME1, normal mammary epithelial cells, K-Ras WT. It counts as cell-based, human. The gist of the method:
(§2)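 GI50 determined for growth of the test compound's target cells; values averaged across three independent experiments, each run in duplicate.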

The next data set concerns MCF10A. Nature of the data set: Growth inhibition. Type of data set: cell-based, human. The settings on record: normal mammary epithelial cells, K-Ras WT. The gist of the method:
as §2

In the case of `CCCCCCCCCCCCCC(=S)NCCCCC(NC(=O)OCc1ccccc1)C(=O)Nc1ccccc1` (stereo not shown) [TM], the IC50 at SIRT3 is greater than 50 µM. Besides, the GI50 is 24 ± 5 µM in the data set with ASPC1; 19 ± 1 µM in the data set on HCT116; 29 ± 6 µM in the data set on NCI-H23; 13 ± 4 µM with MDA-MB-231; greater than 50 µM with HME1; greater than 50 µM in the data set on MCF10A.

As a reminder, the IC50 is the concentration needed to halve the response being measured. Broadly, the GI50 is the concentration giving 50% growth inhibition. A low value points to more potent growth inhibition.
